# In ChEMBL document CHEMBL1817588, “Design and synthesis of 1,3-biarylsulfanyl derivatives as new anti-breast cancer agents” (Bioorg Med Chem, 2011):
# Calls of active or inactive are those of the source. No cut-off for these calls is given here.
# Experiments:
# Rattus norvegicus [1] = experiment: Antiestrogenic activity in Sprague-Dawley rat assessed as inhibition of uterine weight gain administered as po daily once for 3 days relative to 17alpha-ethynylestradiol; assay type: functional
# How it was run: (§1)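 Immature female Sprague-Dawley rats given oral dosing once daily for 3 days on days 28–30 of age. Antiestrogenic arm co-dosed ethynylestradiol 0.02 mg/kg in 10% ethanol-water. Autopsy 24 h after last dose (day 31). Uterus excised, blotted and weighed, with vaginal opening and cornification also scored. Inhibition computed as (E − T)×100/E versus ethynylestradiol alone. Estrogenic gain expressed as percent increase over vehicle control.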
# Rattus norvegicus [2] = experiment: Antiimplantation activity in Sprague-Dawley albino rat at 20 mg/kg, po after 10 days; assay type: functional
# How it was run: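 Sperm-positive adult Sprague-Dawley females (180–220 g) mated with proven-fertile males. Compounds given orally as a gum acacia suspension on days 1–5 post-coitum, 5–7 animals per group. Vehicle-only group served as control.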
# Rattus norvegicus [3] = experiment: Estrogenic activity in Sprague-Dawley rat assessed as increase in uterine weight administered as po daily once for 3 days relative to control; assay type: functional; design: concentration or dose not given beside the values; how it was run: as §1
# Bone [4] = experiment: Antiosteoporotic activity in Sprague-Dawley rat [45Ca] pre-labeled bone assessed as inhibition of PTH-induced bone resorption after 96 hrs relative to control
# Bone marrow cell [5] = experiment: Osteoclastogenesis activity in BALB/c mouse bone marrow cells assessed as inhibition of RANK-induced RANK gene expression at 1 uM after 7 days by RT-PCR analysis; assay type: functional, cell-based
# How it was run: (§2)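 Bone marrow from long bones of 4–6-week-old Balb/c mice, plated overnight in α-MEM with 10% FBS and M-CSF. Nonadherent cells then cultured with RANKL 50 ng/ml and M-CSF 10 ng/ml plus test agent 1 µM, medium changed every 2 d for 7 d. TRAP and RANK mRNA measured by qPCR after Trizol RNA extraction, expressed as fold change over vehicle.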
# Bone [6] = experiment: Antiosteoporotic activity in Sprague-Dawley rat [45Ca] pre-labeled bone assessed as inhibition of PTH-induced bone resorption after 96 hrs
# Ishikawa = experiment: Antiproliferative activity against human Ishikawa cells expressing estrogen receptor after 48 hrs by MTT assay; assay type: functional, cell-based
# How it was run: (§3)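 Cells seeded at 1×10^4/well in DMEM with 10% FBS for 24 h at 37 °C, then exposed to compounds for 48 h. MTT (5 mg/mL) added for 4 h. Formazan dissolved in DMSO and absorbance read at 540 nm. Routine culture used DMEM with 10% FBS, 5% CO2, reduced to 2% FBS for growth inhibition.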
# Bone marrow cell [7] = experiment: Osteoclastogenesis activity in BALB/c mouse bone marrow cells assessed as inhibition of RANK-induced TRAP gene expression at 1 uM after 7 days by RT-PCR analysis; assay type: functional, cell-based; how it was run: as §2
# Bone marrow cell [8] = experiment: Osteoclastogenesis activity in BALB/c mouse bone marrow cells assessed as inhibition of MCSF-induced TRAP gene expression at 1 uM after 7 days by RT-PCR analysis; assay type: functional, cell-based; how it was run: as §2
# MDA-MB-231 = experiment: Antiproliferative activity against estrogen receptor-deficient human MDA-MB-231 cells […] after 48 hrs by MTT assay; assay type: functional, cell-based; conditions: MDA-MB-231, 48 h; how it was run: as §3
# Bone marrow cell [9] = experiment: Osteoclastogenesis activity in BALB/c mouse bone marrow cells assessed as inhibition of MCSF-induced RANK gene expression at 1 uM after 7 days by RT-PCR analysis; assay type: functional, cell-based; how it was run: as §2
# Rattus norvegicus [10] = species: Rattus norvegicus; experiment: Displacement of [3H]-estradiol from estrogen receptor in rat uteri after 18 hrs by scintillation counting relative to 17beta-estradiol
# How it was run: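 Cytosol from uteri of immature 20–21-day-old rats, in TEA buffer pH 7.4 (10 mM Tris, 1.5 mM EDTA, 0.02% azide). Incubated in triplicate with fixed 3H-estradiol ± competitor (DMF ≤5% final) for 18 h at 4 °C. Free ligand removed with dextran-coated charcoal (15 min, 800g 10 min), then supernatant counted. RBA taken at 50% inhibition from the bound-versus-log concentration plot.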
# MCF7 = experiment: Antiproliferative activity against human MCF7 cells expressing estrogen receptor after 48 hrs by MTT assay; assay type: functional, cell-based; conditions: MCF7, 48 h; how it was run: as §3
# HEK293 = experiment: Antiproliferative activity against human HEK293 cells after 48 hrs by MTT assay; assay type: cell-based; conditions: HEK293, 48 h; how it was run: as §3
Structure (SMILES),inhibition (INH) (Rattus norvegicus [1]),Activity (Rattus norvegicus [2]),Activity (Rattus norvegicus [3]),inhibition (INH) (Bone [4]),inhibition (Bone marrow cell [5]),T/C (Bone [6]),IC50 (Ishikawa),inhibition (Bone marrow cell [7]),inhibition (Bone marrow cell [8]),IC50 (MDA-MB-231),inhibition (Bone marrow cell [9]),RBA (Rattus norvegicus [10]),IC50 (MCF7),IC50 (HEK293)
O=C(CC(Sc1ccccc1)c1ccccc1)c1ccccc1 (stereo not given),16%,inactive,185%,43.8%,Active,0.562,20 µM,Active,Active,57 µM,Active,1.25%,24 µM,
COc1ccc(C(CC(=O)c2ccccc2)Sc2ccccc2)cc1 (stereo not given),18%,inactive,192%,21.6%,Active,0.784,26 µM,Active,Active,34 µM,Active,2.67%,21 µM,
COc1ccc(C(=O)CC(Sc2ccccc2)c2ccc(OC)cc2)cc1 (stereo not given),16%,inactive,187%,39%,Active,0.61,16 µM,Active,Active,31 µM,Active,2.21%,17 µM,38.2 µM
